Data reported in ChEMBL document CHEMBL4130346, “New quinoline-arylamidine hybrids: Synthesis, DNA/RNA binding and antitumor activity” (Eur J Med Chem, 2017).
The source made the active and inactive calls. The rule behind the calls is not given here.

How the values were obtained:
[1] = Growth inhibition of MDCK1 cells after 72 hrs by MTT assay; design: species or system Canis lupus familiaris; settings: dog
Procedure, shortened: (§1)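 Adherent cells (2x10^4 cells/cm3) attached overnight, then were exposed to compound for 72 h. Medium was replaced with 5 mg/cm3 MTT, formazan was dissolved in DMSO and absorbance read at 595 nm. Percent growth was taken relative to untreated control minus background. GI50 came from a variable-slope log-inhibitor fit, as mean ± SD of three independent experiments in triplicate.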

Calf thymus DNA [2] = experiment: Binding affinity to calf thymus DNA assessed as change in melting temperature at 0.5 compound to ds-polynucleotide ratio by spectrophotometric method; format: nucleic-acid assay; settings: Bos taurus
Procedure, shortened: (§2)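 Thermal melting of ct-DNA (sonicated, filtered) or polyA-polyU in Na cacodylate buffer, I = 0.05 mol dm-3, pH 7.0, at given r = [compound]/[polynucleotide]; polynucleotide as phosphate concentration. Tm from maximum of first derivative, checked by tangent method. ΔTm = Tm(complex) − Tm(free nucleic acid), average of at least two measurements, error ±0.5 °C.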

Raji = experiment: Growth inhibition of human Raji cells after 72 hrs by MTT assay; format: functional
Procedure, shortened: (§3)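 Leukemia cells (1x10^5 cells/cm3) were exposed to compound for 72 h, then MTT (5 mg/cm3) was added for 4 h. Formazan was dissolved with 10% SDS in 0.01 mol dm-3 HCl and absorbance read at 595 nm. Percent growth was taken versus untreated control minus background. GI50 came from a variable-slope fit, as mean ± SD of three independent experiments in triplicate.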

[3] = Binding affinity to polyA-polyU (unknown origin) assessed as hypochromic effect by UV-vis spectrophotometric method
Procedure, shortened: (§4)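 UV-Vis titration at room temperature in Na cacodylate buffer (I = 0.05 mol dm-3, pH 7.0). Portions of ct-DNA or polyA-polyU were added to a fixed compound concentration until saturation, with dilution correction. Polynucleotide was measured as phosphate. Ks and n were obtained by Scatchard analysis, together with the hypochromic change at the absorption maximum.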

HeLa = experiment: Growth inhibition of human HeLa cells after 72 hrs by MTT assay; format: functional; procedure, shortened: as §1
[4] = Chemical stability in aqueous solution after several weeks; format: physicochemical; settings: buffer
Procedure, shortened: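 Aqueous compound solutions were monitored for several weeks by UV-Vis absorbance at 220-900 nm. Linearity with concentration was checked up to 3.5 × 10^-5 mol dm-3, and spectra were recorded at 25–90 °C with reproducibility checked on cooling to 25 °C.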

Calf thymus DNA [5] = experiment: Binding affinity to calf thymus DNA minor groove at 0.1, 0.3, 0.5, 0.7 compound to ds-polynucleotide ratio by CD-spectrophotometric method; format: nucleic-acid assay; settings: Bos taurus
Procedure, shortened: (§5)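 Induced CD spectra were recorded in 1 cm quartz cuvettes in Na cacodylate buffer (I = 0.05 mol dm-3, pH 7.0) with ct-DNA or polyA-polyU. Compound was added at r = [compound]/[polynucleotide] = 0.1, 0.3, 0.5 and 0.7. The CD signal was followed as a function of r.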

[6] = Induction of polyA-polyU (unknown origin) intercalation at 0.1, 0.3, 0.5, 0.7 compound to ds-polynucleotide ratio by CD-spectrophotometric method; procedure, shortened: as §5
Calf thymus DNA [7] = experiment: Binding affinity to calf thymus DNA assessed as change in melting temperature at 0.1 compound to ds-polynucleotide ratio by spectrophotometric method; format: nucleic-acid assay; settings: Bos taurus; procedure, shortened: as §2
[8] = Solubility of the compound in water; format: physicochemical
[9] = Binding affinity to polyA-polyU (unknown origin) assessed as change in melting temperature at 0.1 compound to ds-polynucleotide ratio by spectrophotometric method; procedure, shortened: as §2
[10] = Binding affinity to polyA-polyU (unknown origin) assessed as change in melting temperature at 0.5 compound to ds-polynucleotide ratio by spectrophotometric method; procedure, shortened: as §2
Calf thymus DNA [11] = experiment: Binding affinity to calf thymus DNA by UV-vis spectrophotometric method; format: nucleic-acid assay; settings: Bos taurus; procedure, shortened: as §4
Caco-2 = experiment: Growth inhibition of human Caco2 cells after 72 hrs by MTT assay; format: functional; settings: Caco-2, 72 h; procedure, shortened: as §1
[12] = Binding affinity to polyA-polyU (unknown origin) assessed as change in melting temperature at 0.3 compound to ds-polynucleotide ratio by spectrophotometric method; procedure, shortened: as §2
K562 = experiment: Growth inhibition of human K562 cells after 72 hrs by MTT assay; format: functional; settings: K562, 72 h; procedure, shortened: as §3
Calf thymus DNA [13] = experiment: Binding affinity to calf thymus DNA assessed as hypochromic effect by UV-vis spectrophotometric method; format: nucleic-acid assay; settings: Bos taurus; procedure, shortened: as §4
Calf thymus DNA [14] = experiment: Binding affinity to calf thymus DNA assessed as change in melting temperature at 0.3 compound to ds-polynucleotide ratio by spectrophotometric method; format: nucleic-acid assay; settings: Bos taurus; procedure, shortened: as §2
[15] = Binding affinity to polyA-polyU (unknown origin) by UV-vis spectrophotometric method; procedure, shortened: as §4
Calf thymus DNA [16] = experiment: Disruption of calf thymus DNA helix at 0.1, 0.3, 0.5, 0.7 compound to ds-polynucleotide ratio by CD-spectrophotometric method; format: nucleic-acid assay; settings: Bos taurus; procedure, shortened: as §5

Row | SMILES | ΔTm (Calf thymus DNA [2]) [°C] | GI50 (Raji) [µM] | Activity [3] | GI50 (HeLa) [µM] | Stability [4] | Activity (Calf thymus DNA [5]) | Activity [6] | ΔTm (Calf thymus DNA [7]) [°C] | solubility [8] [µM] | ΔTm [9] [°C] | ΔTm [10] [°C] | log Ks (Calf thymus DNA [11]) | GI50 (Caco-2) [µM] | ΔTm [12] [°C] | GI50 (K562) [µM] | Activity (Calf thymus DNA [13]) [%] | ΔTm (Calf thymus DNA [14]) [°C] | log Ks [15] | Activity (Calf thymus DNA [16]) | GI50 at 72 h [1] [µM]
1 | Cl.Cl.Cl.N=C(N)c1ccc2nc(-c3ccc(Oc4ccnc5cc(Cl)ccc45)cc3)[nH]c2c1 | 2.9 | 111 | 6.9% | > 100 | Stable | Active | Active | 2.07 | 1000 | 2.98 | 0.21 | 6.83 | 82.9 | 0.72 | > 100 | 79.8 | 2.84 | 6.43 |  | > 100
2 | CC(C)CNC(=N)c1ccc(OCCNc2ccnc3cc(Cl)ccc23)cc1.Cl.Cl.Cl |  | 86.2 |  | > 100 | Stable |  |  |  | 1000 |  |  |  | 92.6 |  | 77.3 |  |  |  |  | > 100
3 | Cl.Cl.Clc1ccc2c(Oc3ccc(-c4nc5ccc(C6=NCCCN6)cc5[nH]4)cc3)ccnc2c1 | 3.89 | 50.5 | 15.5% | 64.4 | Stable | Active | Active | 3.3 | 1000 | 2.84 | 1.82 | 6.96 | 34.5 | 1.98 | 21.6 | 25.5 | 3.31 | 7.29 |  | 67.1
4 | Cl.Cl.Clc1ccc2c(Oc3ccc(C4=NCCCN4)cc3)ccnc2c1 | 1.96 | 50.8 |  | 57 | Stable |  |  | 2.08 | 1000 | 1.62 | 1.32 |  | 53.3 | 1.22 | 62 |  | 1.86 |  |  | 37.5
5 | Cl.Cl.Cl.Clc1ccc2c(NCCOc3ccc(-c4nc5ccc(C6=NCCCN6)cc5[nH]4)cc3)ccnc2c1 | 10.8 | 19 | inactive | > 100 | Stable | Active |  | 6.33 | 1000 |  |  | 6.52 | > 100 |  | 13.3 | 31 | 9.76 | inactive | Active | 100
6 | Cl.Cl.Clc1ccc2c(Oc3ccc(C4=NCCN4)cc3)ccnc2c1 | 2.73 | 40.8 |  | 57.7 | Stable |  |  | 2.65 | 1000 | 1.18 | 1.49 |  | 64 | 2.18 | 48.7 |  | 2.67 |  |  | 56.6
7 | Cl.Cl.Clc1ccc2c(NCCOc3ccc(C4=NCCCN4)cc3)ccnc2c1 |  | > 100 |  | > 100 | Stable |  |  |  | 1000 |  |  |  | > 100 |  | > 100 |  |  |  |  | > 100
8 | Cl.Cl.N=C(N)c1ccc(Oc2ccnc3cc(Cl)ccc23)cc1 | 2.07 | 53 |  | 59.1 | Stable |  |  | 1.76 | 1000 | 0 | -0.26 |  | 57.6 | -0.16 | 62.5 |  | 2.17 |  |  | 52.8
9 | CC(C)NC(=N)c1ccc(Oc2ccnc3cc(Cl)ccc23)cc1.Cl.Cl.Cl | 2.28 | 51.8 |  | 56.6 | Stable |  |  | 2.01 | 1000 | 0.36 |  |  | 47.7 | -0.36 | 82.9 |  | 2.28 |  |  | 57.7

More lines, main results first:

Row | ΔTm (Calf thymus DNA [2]) [°C] | GI50 (Raji) [µM] | Activity [3] | GI50 (HeLa) [µM] | Stability [4] | Activity (Calf thymus DNA [5]) | Activity [6] | ΔTm (Calf thymus DNA [7]) [°C] | solubility [8] [µM] | ΔTm [9] [°C] | ΔTm [10] [°C] | log Ks (Calf thymus DNA [11]) | GI50 (Caco-2) [µM] | ΔTm [12] [°C] | GI50 (K562) [µM] | Activity (Calf thymus DNA [13]) [%] | ΔTm (Calf thymus DNA [14]) [°C] | log Ks [15] | Activity (Calf thymus DNA [16]) | SMILES | GI50 at 72 h [1] [µM]
10 |  | 96.9 |  | > 100 | Stable |  |  |  | 1000 |  |  |  | 84.5 |  | 76.9 |  |  |  |  | Cl.Cl.N=C(NC1CCCC1)c1ccc(OCCNc2ccnc3cc(Cl)ccc23)cc1 | > 100
11 |  | > 100 |  | > 100 | Stable |  |  |  | 1000 |  |  |  | > 100 |  | > 100 |  |  |  |  | CC(C)NC(=N)c1ccc(OCCNc2ccnc3cc(Cl)ccc23)cc1.Cl.Cl.Cl | > 100
12 | 3.07 | 41.5 | 22.8% | 61.9 | Stable | Active | Active | 1.41 | 1000 | 0.18 | 6.82 | 6.23 | 47.4 | 4.06 | 54.6 | 36.7 | 2.91 | 6.31 |  | Cl.Cl.N=C(NC1CCCC1)c1ccc2nc(-c3ccc(Oc4ccnc5cc(Cl)ccc45)cc3)[nH]c2c1 | 55.5
13 | 4.08 | 40.6 | 69.7% | > 100 | Stable | Active | Active | 1.6 | 1000 | -0.16 | 1.12 | 5.76 | 36.8 | 0.78 | 27.6 | 68.5 | 3.2 |  |  | Cl.Cl.Clc1ccc2c(Oc3ccc(-c4nc5ccc(C6=NCCN6)cc5[nH]4)cc3)ccnc2c1 | 77.1
14 | 9.83 | 19.6 | inactive | > 100 | Stable | Active |  | 5.83 | 1000 |  |  | 6.63 | > 100 |  | 17.2 | 23.7 | 9.05 | inactive | Active | CC(C)NC(=N)c1ccc2nc(-c3ccc(OCCNc4ccnc5cc(Cl)ccc45)cc3)[nH]c2c1.Cl.Cl.Cl | > 100
15 |  | 58.9 |  | 74 | Stable |  |  |  | 1000 |  |  |  | 68.6 |  | 49.5 |  |  |  |  | Cl.Cl.Cl.N=C(N)c1ccc(OCCNc2ccnc3cc(Cl)ccc23)cc1 | 74.4
16 |  | 51.5 |  | 60.8 | Stable |  |  |  | 1000 |  |  |  | 50.7 |  | 51.9 |  |  |  |  | Cl.Cl.Clc1ccc2c(NCCOc3ccc(C4=NCCN4)cc3)ccnc2c1 | 78.4
17 | 8.4 | 29.3 | inactive | > 100 | Stable | Active |  | 4.84 | 1000 |  |  | 6.72 | > 100 |  | 34.7 | 17.7 | 8.4 | inactive | Active | Cl.Cl.Cl.N=C(N)c1ccc2nc(-c3ccc(OCCNc4ccnc5cc(Cl)ccc45)cc3)[nH]c2c1 | 71.6
